Data published in ChEMBL document CHEMBL2346540 (J Med Chem, 2013).

Experiments:
Type in all cases: ADME
Cytochrome P450 3A4 [1] = target: T1, Cytochrome P450 3A4 (Homo sapiens, UniProt P08684, S119A); assay: Binding affinity to CYP3A4 (3-22)-deleted S119A mutant (unknown origin) expressed in Escherichia coli by spectrophotometric analysis; settings: read-out: Ks
Method in brief: (§1)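 Spectrophotometric titration of purified enzyme with small aliquots of ligand in DMSO (final solvent ≤2%) in 50 mM phosphate, pH 7.4, 20% glycerol, 1 mM dithiothreitol; spectra recorded at room temperature and spectral dissociation constant Ks derived from absorbance change vs ligand concentration.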

Cytochrome P450 3A4 [2] = target: T2, Cytochrome P450 3A4 (Homo sapiens, UniProt P08684); assay: Ratio of compound binding constant to ritonavir binding constant for C-terminal His-tagged wild type CYP3A4 (unknown origin)
Cytochrome P450 3A4 [3] = target: T2, Cytochrome P450 3A4; assay: Binding affinity to C-terminal His-tagged wild type CYP3A4 (unknown origin) expressed in Escherichia coli assessed as spectral changes by spectrophotometric analysis relative to control; method in brief: as §1
Cytochrome P450 3A4 [4] = target: T2, Cytochrome P450 3A4; assay: Inhibition of C-terminal His-tagged wild type CYP3A4 (unknown origin)-mediated hydroxylation of 7-benzyloxy-4-trifluoromethylcoumarin expressed in Escherichia coli after 5 mins by fluorimetric analysis
Method in brief: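 Reconstituted system at room temperature: CYP3A4 (0.3 μM) with rat CPR (0.6 μM) in 25 mM phosphate, pH 7.4, 3 mM MgCl2, preincubated 5 min with inhibitor with or without 100 μM NADPH, then 50 μM BFC added.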

Cytochrome P450 3A4 [5] = target: T1, Cytochrome P450 3A4; assay: Binding affinity to CYP3A4 (3-22)-deleted S119A mutant (unknown origin) expressed in Escherichia coli assessed as increase in melting temperature by spectrophotometric analysis (reference value: 53.5 +/- 0.1 degC)
Cytochrome P450 3A4 [6] = target: T2, Cytochrome P450 3A4; assay: Binding affinity to C-terminal His-tagged wild type CYP3A4 (unknown origin) expressed in Escherichia coli by spectrophotometric analysis; settings: read-out: Ks; method in brief: as §1
Cytochrome P450 3A4 [7] = target: T1, Cytochrome P450 3A4; assay: Binding affinity to CYP3A4 (3-22)-deleted S119A mutant (unknown origin) expressed in Escherichia coli by stopped flow assay
Cytochrome P450 3A4 [8] = target: T2, Cytochrome P450 3A4; assay: Binding affinity to C-terminal His-tagged wild type CYP3A4 (unknown origin) expressed in Escherichia coli assessed as increase in melting temperature by spectrophotometric analysis (reference value: 52.1 +/- 0.1 degC)
Cytochrome P450 3A4 [9] = target: T2, Cytochrome P450 3A4; assay: Binding affinity to C-terminal His-tagged wild type CYP3A4 (unknown origin)-bromoergocryptine complex expressed in Escherichia coli by spectrophotometric analysis; settings: read-out: Ks
Cytochrome P450 3A4 [10] = target: T2, Cytochrome P450 3A4; assay: Ratio of ritonavir Ks to compound Ks for C-terminal His-tagged wild type CYP3A4 (unknown origin)
Cytochrome P450 3A4 [11] = target: T2, Cytochrome P450 3A4; assay: Binding affinity to C-terminal His-tagged wild type CYP3A4 (unknown origin) expressed in Escherichia coli assessed as rate constant of fast phase of reaction by stopped flow assay
CYP3A4 = CYP3A4 (Homo sapiens, UniProt P08684); assay: Ratio of ritonavir IC50 to compound IC50 for C-terminal His-tagged wild type CYP3A4 (unknown origin); settings: read-out: Ratio IC50
CYP3A4, sequence (P08684 whole entry): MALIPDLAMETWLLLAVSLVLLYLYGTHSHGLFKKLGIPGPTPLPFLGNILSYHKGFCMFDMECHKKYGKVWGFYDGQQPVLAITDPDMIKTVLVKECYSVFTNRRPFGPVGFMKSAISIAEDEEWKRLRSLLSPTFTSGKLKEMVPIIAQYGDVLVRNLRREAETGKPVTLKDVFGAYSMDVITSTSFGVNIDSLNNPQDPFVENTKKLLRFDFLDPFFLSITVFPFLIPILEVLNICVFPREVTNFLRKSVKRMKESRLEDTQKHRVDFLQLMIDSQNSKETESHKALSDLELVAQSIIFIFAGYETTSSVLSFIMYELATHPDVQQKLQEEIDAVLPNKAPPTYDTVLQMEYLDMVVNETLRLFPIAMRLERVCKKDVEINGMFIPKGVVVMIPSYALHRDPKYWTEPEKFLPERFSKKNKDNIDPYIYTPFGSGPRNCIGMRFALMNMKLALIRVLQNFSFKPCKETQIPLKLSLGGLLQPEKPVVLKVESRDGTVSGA

T1 sequence (P08684 2-503 S119A limits assumed): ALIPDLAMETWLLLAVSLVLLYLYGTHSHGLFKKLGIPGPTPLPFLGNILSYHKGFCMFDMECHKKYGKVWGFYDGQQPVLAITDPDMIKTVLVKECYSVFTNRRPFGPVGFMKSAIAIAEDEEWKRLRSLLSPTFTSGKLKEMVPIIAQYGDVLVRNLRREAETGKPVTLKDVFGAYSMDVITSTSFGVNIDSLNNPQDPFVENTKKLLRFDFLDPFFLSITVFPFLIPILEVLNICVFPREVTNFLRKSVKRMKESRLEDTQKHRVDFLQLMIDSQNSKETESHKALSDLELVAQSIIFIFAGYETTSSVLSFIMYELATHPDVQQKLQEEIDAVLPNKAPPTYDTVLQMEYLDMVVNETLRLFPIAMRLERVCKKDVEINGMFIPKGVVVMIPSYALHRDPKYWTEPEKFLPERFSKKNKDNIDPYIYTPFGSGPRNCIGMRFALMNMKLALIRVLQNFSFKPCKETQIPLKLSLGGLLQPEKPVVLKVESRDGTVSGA
T2 sequence (P08684 whole entry): as the sequence (P08684 whole entry) above

Kd (Cytochrome P450 3A4 [1]) [nM] | Ratio (Cytochrome P450 3A4 [2]) | Activity (Cytochrome P450 3A4 [3]) | IC50 (Cytochrome P450 3A4 [4]) [nM] | Tm (Cytochrome P450 3A4 [5]) [°C] | Kd (Cytochrome P450 3A4 [6]) [nM] | K (Cytochrome P450 3A4 [7]) [s⁻¹] | Tm (Cytochrome P450 3A4 [8]) [°C] | Kd (Cytochrome P450 3A4 [9]) [nM] | Ratio (Cytochrome P450 3A4 [10]) | K (Cytochrome P450 3A4 [11]) [s⁻¹] | Compound | selectivity ratio (CYP3A4)
65 | 5 | Active | 130 | 55.6 | 25 | 0.32 | 57.2 | 5 | 2 | 7 | CC(C)c1nc(CN(C)C(=O)N[C@H](C(=O)N[C@H](CC[C@H](Cc2ccccc2)NC(=O)OCc2cccnc2)Cc2ccccc2)C(C)C)cs1 | 
970 |  | 60% | 3400 | 53.2 | 570 | 0.2 | 54.8 |  |  | 2.2 | CC(C)c1nc(CN(C)C(=O)N[C@H](C(=O)N[C@H](CC[C@H](Cc2ccccc2)NC(=O)OCc2cnco2)Cc2ccccc2)C(C)C)cs1 | 
67 |  | Not Active | 280 | 55.5 | 22 | 0.17 | 56.5 |  | 2 | 1.9 | CC(C)c1nc(CN(C)C(=O)N[C@H](C(=O)N[C@H](CC[C@H](Cc2ccccc2)NC(=O)OCc2cnc[nH]2)Cc2ccccc2)C(C)C)cs1 | 2
